Test results reported in ChEMBL document CHEMBL4251591, “Primaquine hybrids as promising antimycobacterial and antimalarial agents” (Eur J Med Chem, 2018).
In brackets after ≈: the same amount, converted by molar mass.

Legend:
[1] = tested on: Mycobacterium avium; experiment: Antimycobacterial activity against Mycobacterium avium subsp. paratuberculosis CIT03 clinical isolate after 11 days by Alamar Blue assay; assay type: functional; details: CIT03, 264 h
[2] = tested on: Mycobacterium avium complex sp.; experiment: Antimycobacterial activity against Mycobacterium avium complex CIT19/06 clinical isolate after 5 days by Alamar Blue assay; assay type: functional; details: CIT19/06, 120 h
[3] = tested on: HEK293; experiment: Cytotoxicity against human HEK293 cells; assay type: cell-based
[4] = tested on: Mycobacterium tuberculosis; experiment: Antimycobacterial activity against Mycobacterium tuberculosis H37Ra ATCC 25177 after 7 days by Alamar Blue assay; assay type: functional; details: H37Ra ATCC 25177, 168 h
Method in brief: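 Log-phase culture washed and resuspended in supplemented Middlebrook 7H9GC broth, adjusted to McFarland No. 1, then diluted 1:20. Equal volumes of culture and DMSO-prepared compound dilutions were tested in duplicate for 7 days. 10% AlamarBlue was added, with 570/600 nm readings for background and after 24 h reincubation. Blue meant no growth, pink meant growth. MIC was the lowest concentration without visible growth.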

Structure (SMILES)	MIC [1] [µg/mL]	MIC [2] [µg/mL]	IC50 [3] [µg/mL]	MIC [4] [µg/mL]
COc1cc(NC(C)CCCNC(=O)Nc2ccc(Br)cc2)c2ncccc2c1 (stereo not drawn)	16 (≈ 35 µM)	16 (≈ 35 µM)	200 (≈ 437 µM)	8 (≈ 17.5 µM)
COc1cc(NC(C)CCCNC(=O)Nc2ccc(C(F)(F)F)cc2)c2ncccc2c1 (stereo not drawn)	8 (≈ 17.9 µM)	16 (≈ 35.8 µM)	200 (≈ 448 µM)	4 (≈ 8.96 µM)
